According to paper PMC2765518 (Journal of medicinal chemistry, 2009):

Tests used:
[1] = cited from earlier work
c-Myc-Max(S) heterodimer = c-Myc-Max(S) heterodimer (Homo sapiens, UniProt P01106); experiment: Circular dichroism assay of c-Myc-Max dimer disruption; format: biochemical
In short: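 Circular dichroism of an equimolar c-Myc/Max(S) mixture, each at 1.5 µM, with helical content from ellipticity at 222 nm. Dimer disruption lowers helicity. Test compound was titrated and the data fitted to a competition constant (Kcomp). Kcomp multiplied by the independently determined c-Myc-Max dissociation constant gives the affinity for the c-Myc monomer, assuming monomer-only binding. Run in triplicate.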

c-Myc (353–437) monomer = c-Myc (353–437) monomer (Homo sapiens, UniProt P01106); experiment: Fluorescence polarization competition against 1 for c-Myc binding
In short: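 Fluorescence polarization of an intrinsically fluorescent parent Myc-Max disruptor used as probe; polarization rises when the probe binds the c-Myc (353–437) monomer. Test compound was titrated to displace the probe, and the data fitted to a competition constant (Kcomp). Affinity is Kcomp multiplied by the probe–c-Myc(353–437) dissociation constant. Run in triplicate.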

HL60 cells = experiment: HL60 cell growth inhibition; format: cell-based; details: for Inhibition in HL60 cells: higher levels of c-Myc
In short: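 Test compound added to HL60 cells across a dose range, and growth followed over several days. IC50 taken from the dose-response profile on day 5 after compound addition. For the selectivity comparison, TGR1 normal rat fibroblasts and TGR1 knockout cells over-expressing HMGA1b (KO+HMG) were tested alongside.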

[2] = test system: TGR1 knockout cells with over-expressed HMGA1b (KO+HMG); experiment: Growth inhibition of TGR1 knockout cells with over-expressed HMGA1b; format: cell-based, rat; details: cells lacking c-Myc; compared with HL60 and TGR1

Chain of c-Myc (353–437) monomer (P01106 368-452): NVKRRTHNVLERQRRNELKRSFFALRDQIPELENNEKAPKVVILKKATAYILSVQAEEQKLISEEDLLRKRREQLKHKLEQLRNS
Chain of c-Myc-Max(S) heterodimer (P01106 368-452, one chain of several): as the sequence (P01106 368-452) above

Structure (SMILES)	Kd (c-Myc-Max(S) heterodimer) [µM]	Kd (c-Myc (353–437) monomer) [µM]	IC50 (HL60 cells; Homo sapiens, HL-60, 120 h, read-out: IC50 on HL60 cell growth) [µM]	Metabolism and clearance [1]	Inhibition in HL60 cells (HL60 cells)	Selectivity for HL60 cells (HL60 cells; HL60 versus TGR1 and KO+HMG cells)	Effect on growth of KO+HMG cells [2]
CCc1ccc(/C=C2\SC(=S)NC2=O)cc1 [compound 1, [Z,E]-5-[4-ethylbenzylidine]-2-thioxothiazolidin-4-one]	–	–	–	extensive metabolism and rapid clearance	–	–	–
O=C(CCN1C(=O)c2ccccc2C1=O)N1CCCCC1 [compound 2]	10	2.5	–	–	–	–	–
CC(C)c1ccc(OCC(=O)Nc2nc3ccccc3s2)cc1 [compound 4]	19	18	–	–	–	–	–
Cc1ccc(C)c(OCN2Cc3ccccc3C2C=O)c1 (stereo not drawn) [compound 6]	–	–	16.7	–	very good inhibition	–	least effect

Now from value to compound, other results behind:

Kd (c-Myc-Max(S) heterodimer) [µM]	Kd (c-Myc (353–437) monomer) [µM]	IC50 (HL60 cells; Homo sapiens, HL-60, 120 h, read-out: IC50 on HL60 cell growth) [µM]	Structure (SMILES)	Metabolism and clearance [1]	Inhibition in HL60 cells (HL60 cells)	Selectivity for HL60 cells (HL60 cells; HL60 versus TGR1 and KO+HMG cells)	Effect on growth of KO+HMG cells [2]
25	40	–	CCc1ccc(N2CC(C(=O)OC)CC2=O)cc1 (stereo not drawn) [compound 3]	–	–	–	–
45	70	–	CCc1ccc(OCC(=O)Nc2ccc(C)cc2Br)cc1 [compound 5]	–	very good inhibition	more selective for HL60s than 6	least effect
